Unmarked numbers belong to inactive results.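 The calls were made as follows, unless noted: active = viability increase at or above a cutoff of the median across tested compounds plus 3 SD (cut at about 8.5% in these data, passing the limit was not always enough); inconclusive = some gains above the cutoff, reason not given; inactive = the rest.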

One assay in a line: S. cerevisiae growth inhibition in restrictive medium, OD615, pilot screen, restrictive growth control, yeast lifespan reduction project (AID 706;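 active = growth inhibition above a set limit, 3 SD over mean compound inhibition, in both replicates, cut at about 43% in these data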). The following applies: OD615, 48 h, at 10 µM, active compounds read high. A digest of the protocol: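 Assay system – genetically modified Saccharomyces cerevisiae, DeaD replicative lifespan assay strain · Medium – CSMM-D glucose medium · Doses – 10 µM compound, 0.25% DMSO · Times – 4 h pre-incubation, 48 h exposure at 30 °C · Signal – optical density at 615 nm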
Regarding `COc1ccc2[nH]c(C)c(CCN3C(=O)OC(C)(C)C3(C)O)c2c1` (stereo not drawn), the growth inhibition was -5.26%.
The same measure, in the same setting: the figure for `COc1ccc(N(CC(=O)Nc2ccc3c(c2)OCO3)S(=O)(=O)c2c(C)nn(C)c2C)cc1` is -11.5%.
On the same count and under the same terms, under `Cc1onc(-c2ccccc2Cl)c1C(=O)Nc1cnn(Cc2ccccc2)c1` stands -9.34%; under `CCOCCCNC(=O)CN1CCN(Cc2ccccc2C)C1=O`, 6.12%; under `CCN1C(=O)c2cccc3c(NC(=O)c4ccc(S(=O)(=O)N(C)C)cc4)ccc1c23`, -15.2%.
The same measure, in the same setting: under `O=C(Nc1cccc2ccccc12)c1ccc(Br)o1` stands 1.96%.
With `c1ccc(-c2cn3cccnc3n2)cc1`, the growth inhibition was -27%.

The nature of the next assay: doxorubicin toxicity protection in MRP-1 cells – H69AR cells, CellTiter-Glo, duplicate, MRP-1 activator project, pilot screen (AID 807).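 Also: compound pretreatment 18-22 h then 72 h combined with doxorubicin; 0% = doxorubicin alone and 100% = vehicle without doxorubicin.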 The following applies: H69AR viability with doxorubicin, CellTiter-Glo luminescence; at 10 µM; active compounds read high. A general note: Cellular ATP, detected with luciferase, serves as a proxy for viable cell number.
For `COc1cccc(C2=NOC(C(=O)N3CCN(c4ccccc4)CC3)C2)c1OC` (stereo not drawn), the viability increase is 2.2%.
On the same count and under the same terms, under `O=C(Nc1ccc2c(c1)OCO2)c1ccc(CN2CCOCC2)cc1` stands 0.57%; under `O=C(Cn1nc(Cc2ccncc2)c2ccccc2c1=O)N1CCc2ccccc2C1`, -2.78%.
The same measure, in the same setting: the figure for `CCOCCCNC(=O)c1ccc2c(c1)N(Cc1ccccc1)C(=O)CS2=O` (stereo not drawn) is -0.16%; for `CS(=O)(=O)Nc1ccccc1C(=O)O` it is -1.2%.
Take `CCOC(=O)N1CCC(Nc2ncnc3c2cnn3-c2ccc(C)cc2C)CC1`: the viability increase was -6.54%.
The same measure, in the same setting: under `CC1(C)C(c2ccccc2)=NC(c2ccccc2)N1O` (stereo not drawn) stands -1.73%; under `O=C(CS(=O)(=O)Cc1ccccc1)Nc1nc2ccccc2s1`, -0.52%.
Take `CCOC(=O)N1CCN(C(=O)COc2ccc(S(=O)(=O)NC(C)C)cc2)CC1`: the viability increase is -0.64%.
Take `COc1ccc(N2CCN(CCNC(=O)CCS(=O)(=O)c3cccc4nsnc34)CC2)cc1`: the viability increase was -1.51%.
As for `COc1cccc(C2CC(=O)Nc3c2c(=O)n(C)c(=O)n3C)c1OC` (stereo not drawn), the viability increase is 0.25%.
On to `CCN1C(=O)c2ccccc2S(=O)c2ccc(C(=O)NC3CC3)cc21` (stereo not drawn), for which the viability increase is -2.52%.
Regarding `CCOC(=O)CCc1c(C)nc2cc(-c3ccc(F)cc3)[nH]n2c1=O`, the viability increase is -1.53%.
The same measure, in the same setting: under `CCC(C)(C(=O)NC1CCCC1)N(Cc1cccs1)C(C)=O` (stereo not drawn) stands -0.17%.
Same read-out and setting: the figure for `COc1ccccc1NC(=O)C1(C)Cc2ccccc2C(=O)O1` (stereo not drawn) is -0.93%.
As to `COC(=O)c1sc(NC(=O)COc2ccccc2OC)nc1C`, the viability increase was -1.51%.
For `O=C(Nc1ccc2c(c1)OCCO2)NC1CCCCC1`, the viability increase is -0.85%.
Same read-out and setting: the figure for `c1ccc2c(c1)nc(NCCN1CCOCC1)c1nncn12` is 1.59%; for `O=C(c1ccc(Br)cc1)N1CCN(S(=O)(=O)c2ccccc2)CC1` it is -1.15%.
On the same count and under the same terms, under `C/C=C/Cn1c(SCCCc2ccccc2)nc2c1c(=O)[nH]c(=O)n2C` stands -3.52%; under `O=c1c2ccccc2nc(SCc2nc(-c3ccccc3)no2)n1-c1ccc(F)cc1`, -1.52%.
Consider `Cn1c(=O)c2c(nc3sccn32)n(C)c1=O`, for which the viability increase was -1.33%.
Same read-out and setting: the figure for `CCCCOc1ccc(-c2ncc(Cl)cn2)cc1` is 3.52%.
On the same count and under the same terms, under `CCOC(=O)c1ccc(N2Cc3cc(C)c(C)cc3C2)cc1O` stands 2.66%; under `O=C(CSc1nc(-c2ccco2)cc(C(F)(F)F)n1)NCCCn1ccnc1`, -0.15%; under `COc1cccc(NC(=O)CSc2nnc(Cc3cccn3C)n2-c2ccc(F)cc2)c1`, -4.32%.
Same read-out and setting: the figure for `CCOC(=O)c1ccc(-n2c(C)nc3c(cnn3-c3ccccc3C)c2=O)cc1` is -0.28%; for `CCOC(=O)C1=C(C)N(C)C(=O)NC1c1ccccc1OC` (stereo not drawn) it is 0.16%; for `Cc1ccc(CSc2nc3c(c(=O)[nH]2)CCC3)cc1` it is -0.74%.
In the case of `CCOC(=O)c1c(C)n(C)c2c(C)cc(O)c(OC(C)=O)c12`, the viability increase was -5.24%.
Same read-out and setting: under `Cc1ccccc1NC(=O)C1CCCN(S(=O)(=O)c2cnc[nH]2)C1` (stereo not drawn) stands -2.13%; under `O=C(NCc1ccc(F)cc1)c1cc2ccccn2n1`, -0.54%.
In the case of `CCCNC(=O)C1CCN(S(=O)(=O)c2ccc3nc4c(c(C(=O)O)c3c2)CCCCC4)CC1`, the viability increase is 1.14%.
Same read-out and setting: the figure for `COc1ccc2[nH]c(C)c(CCN3C(=O)OC(C)(C)C3(C)O)c2c1` (stereo not drawn) is -1.56%.
Still for that read-out and setting: under `COc1ccc(N(CC(=O)Nc2ccc3c(c2)OCO3)S(=O)(=O)c2c(C)nn(C)c2C)cc1` stands -2.78%.
Same read-out and setting: under `Cc1onc(-c2ccccc2Cl)c1C(=O)Nc1cnn(Cc2ccccc2)c1` stands 1.54%.

These data come from PubChem BioAssay.
